The values that follow come from paper PMC12594201 (Proteins, 2025).

The target of test [1] is T1, β‐clamp (Escherichia coli, UniProt P0A988). As to conditions: literature values; ref [34], [35]; cited from earlier work.
The target of test [2] is T1, β‐clamp. Nature of the test: Calculated fraction of β‐clamp bound / saturation level. Format: binding, E. coli. As to conditions: NMR titration, 200 μM β‐clamp with up to 800 μM peptide. A digest of the protocol:
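Fraction of β-clamp bound computed from the quadratic single-site equation using total protein concentration, total ligand concentration and K_D. […]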

T1 sequence (P0A988 whole entry): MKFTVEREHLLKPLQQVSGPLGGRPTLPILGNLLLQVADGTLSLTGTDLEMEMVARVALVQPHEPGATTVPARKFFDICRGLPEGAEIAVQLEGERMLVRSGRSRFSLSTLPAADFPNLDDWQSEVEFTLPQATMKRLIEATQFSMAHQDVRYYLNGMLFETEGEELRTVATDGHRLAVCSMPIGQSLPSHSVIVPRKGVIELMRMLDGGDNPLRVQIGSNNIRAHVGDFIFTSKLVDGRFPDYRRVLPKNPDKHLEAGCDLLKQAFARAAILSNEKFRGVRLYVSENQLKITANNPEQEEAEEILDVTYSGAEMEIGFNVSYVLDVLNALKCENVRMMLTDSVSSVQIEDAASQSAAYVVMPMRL

For orientation: Kd means the constant that tells how readily two partners part at equilibrium. For NH3 ^+‐GWLDPQMERQLVLGL‐COO^— [pol IV*], at β‐clamp [1], the Kd is 2 to 8 µM. For the same substance, the “saturation level of β‐clamp” value on β‐clamp [2] is given as > 98%.
